Screening results deposited in PubChem by several laboratories.
NR2E3 ag-1 = inhibitors of NR2E3-RetCOR corepressor binding, primary screen, NR2E3 agonist project, biochemical, TR-FRET, GST-NR2E3, biotin-RetCOR; AID 2300, 2010; inhibition of corepressor binding, % at 4.78 µM; 1536-well; Photoreceptor-specific nuclear receptor (Homo sapiens), Q9Y5X4; hit rate 0.12% among 320,000;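 active means percent inhibition above the cutoff of mean plus 3 SD of all tested compounds, set per screening campaign, cut at about 20% in these data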;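 further: 0% = DMSO wells and 100% = biotin wells as full block of FRET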
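Material – GST-tagged NR2E3 plus biotinylated RetCOR corepressor · Quantity – NR2E3 fusion 1.35 nM · Times – 5 h incubation at 4 °C · Medium – pH 7.5 Tris-based buffer · Technique – TR-FRET, Eu(K)-anti-GST donor, streptavidin-D2 acceptor, ex 340, em 617/671 nm · Benchmarks – high control biotin, low control 0.6% DMSO · Format – 1536-well plates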
JMJD2C inh = inhibitors of GASC-1 histone demethylase, primary screen, biochemical, fluorescence, DELFIA europium; inhibition, % at 2.35 µM; GST-JMJD2C(1-420) H3K9me3 demethylation; hit rate 0.069% among 330,000;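 active means more than half of a compound's replicate wells show inhibition beyond 50%, single wells judged on their own value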;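 further: signal counts dimethyl H3K9 product captured on neutravidin plate; 0% = median of DMSO wells and 100% = 0.3 times that DMSO median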
NR2E3 ag-2 = NR2E3 agonists in two-hybrid cells, primary screen, cell-based, luminescence, CHO-S, Gal4-NCOR/VP16-NR2E3 | inhibition of corepressor binding, % at 3.98 µM | luciferase | AID 602229, 2012 | Photoreceptor-specific nuclear receptor (Homo sapiens), Q9Y5X4 | hit rate 0.35% among 360,000;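 active means inhibition above the mean of all tested compounds plus 3 SD, cut at about 70% in these data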;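 further: 0% = DMSO with NR2E3 transfected cells and 100% = cells lacking NR2E3 construct; higher means lower luciferase signal from less NR2E3 corepressor binding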
ADAM17 inh = ADAM17 inhibitors, primary screen, biochemical, QFRET; recombinant ADAM17, EDANS/DABCYL FRET peptide cleavage; inhibition, % at 6.95 µM; hit rate 0.83% among 370,000; AID 720648, 2013;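 active means inhibition above the mean of compounds lying between control limits plus 3 SD, set per campaign, cut at about 8.5% in these data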;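 further: 0% = DMSO-only wells as the low control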
proKLK7 act = proKLK7 zymogen activators, primary screen, biochemical, fluorescence intensity | AID 652039, 2013 | Kallikrein-7 (Homo sapiens), P49862 | purified proKLK7, EDANS-DABCYL substrate fluorescence; 100% is mature enzyme control, 0% vehicle | hit rate 0.9% among 370,000 | activation, % at 7 µM;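 active means activation above the mean of all tested compounds plus 3 SD, computed per campaign excluding outliers beyond control limits, cut at about 13% in these data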
Target sequence (P49862 whole entry, looked up): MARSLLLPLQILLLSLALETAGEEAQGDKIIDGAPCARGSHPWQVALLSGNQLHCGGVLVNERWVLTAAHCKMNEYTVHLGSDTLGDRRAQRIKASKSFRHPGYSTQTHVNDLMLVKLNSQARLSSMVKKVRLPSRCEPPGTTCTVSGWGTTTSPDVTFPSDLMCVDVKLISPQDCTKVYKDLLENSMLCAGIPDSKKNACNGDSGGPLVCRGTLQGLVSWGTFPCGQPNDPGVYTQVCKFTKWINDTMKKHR
ADAM10 inh = human ADAM10 inhibitors, primary screen, biochemical, QFRET, HTS. Disintegrin and metalloproteinase domain-containing protein 10 (Homo sapiens), O14672. recombinant ADAM10, EDANS/DABCYL FRET peptide cleavage, 3 h. inhibition, % at 7 µM. hit rate 0.62% among 370,000. AID 720582, 2013;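 active means inhibition above a per-campaign cutoff equal to the mean of compounds falling between control-based bounds plus 3 SD, cut at about 20% in these data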;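 further: 0% = DMSO wells while the 100% control is not disclosed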
proKLK7 act conf = proKLK7 zymogen activators, confirmation, biochemical, fluorescence intensity, triplicate. shares compounds with proKLK7 act. purified proKLK7, EDANS-DABCYL substrate fluorescence; scaled: vehicle 0, mature enzyme 100. activation, % at 7 µM. hit rate 68% among 3,200. AID 686949, 2013;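 active means activation, as change over the incubation, above the mean of all tested compounds plus 3 SD, cut at about 13% in these data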
EDANS interfere = EDANS-DABCYL substrate optical interference, artefact control for kallikrein-7 zymogen activator project, biochemical, fluorescence intensity, high throughput; hit rate 80% among 3,200; no enzyme, 4 h; solvent 0%, active enzyme control 100%; activation, % at 7 µM; shares compounds with proKLK7 act;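 active means activation above the all-compound mean plus 3 SD, ignoring values outside control-based bounds, cut at about 4.8% in these data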;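 further: value is the 4 h activation minus the activation read at time zero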
EDANS interf = EDANS fluorescence interference in dose response, no enzyme | EDANS-DABCYL peptide fluorescence interference | shares compounds with proKLK7 act | AID 720493 | EC50, µM | hit rate 20% among 250;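 active means compounds that raise the fluorescence signal in this interference counterscreen, with EC50 at or below 10 µM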;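 further: intact quenched peptide substrate alone read at 355 nm excitation and 520 nm emission; signal is fluorescence gain from T0 to T4 after four hours at room temperature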
Starred values were filed as active, the others as inactive; i = inactive; . = not tested or not shown. Hits are enriched below; roughly 2.5% of the tested compounds scored in any of these assays.

SMILES | NR2E3 ag-1 | JMJD2C inh | NR2E3 ag-2 | ADAM17 inh | proKLK7 act | ADAM10 inh | proKLK7 act conf | EDANS interfere | others
O=C(c1ccco1)N1CCN(CCCCOc2ccc(F)cc2)CC1 | -3 | -3 | -7 | 1 | 0 | 0 | . | .
COc1ccccc1C1NC(=O)NC(C)=C1C(=O)OC1CCCCC1 (stereo unspecified) | 8 | 8 | 1 | 1 | 0 | -16 | . | .
N#Cc1c2c(c(NCCOCCO)n3c1nc1ccccc13)CCCC2 | 2 | -4 | -5 | -73 | 6 | -196 | . | .
Cc1nn2cc(-c3ccccc3)nc2[nH]c1=O | 2 | 7 | -21 | -242 | 49* | i | 74* | 80*
CCN(CC)Cc1c(O)ccc2c(=O)c(Oc3ccccc3OC)coc12 | 2 | 2 | -30 | -204 | 15* | i | 44* | 33* | EDANS interf=8.6*
COc1ccc(-c2cc3nnc(-c4ccccc4)nc3s2)cc1 | -2 | 7 | -71 | -2 | 0 | -4 | . | .
CCOC(=O)Cn1c(C(F)(F)F)nc2nc(Cl)c(Cl)nc21 | . | . | -26 | -394 | 34* | i | 8 | 7.1*
COc1ccc(CNS(=O)(=O)c2ccc(F)c(C(=O)Nc3ccc(OC)cc3)c2)cc1 | 1 | 15 | 0 | 5 | 1 | -1 | . | .
Cc1ccc(NC(=S)NCCC(c2ccccc2)c2ccccc2)c(C)c1 | -2 | -5 | 36 | 5 | 0 | 14 | . | .
Cc1ccc(C2NC(=O)c3ccccc3N2)c(C)c1 (stereo unspecified) | . | . | -63 | i | 32* | i | 29* | 26*
Cc1ccccc1NC(=S)NCCc1c[nH]c2ccccc12 | 0 | -3 | -3 | 0 | -1 | -1 | . | .
COc1ccc(-c2oc3c4c2C(=O)OCCOC4CCC3)cc1 (stereo unspecified) | . | . | -13 | -200 | 15* | i | 7 | 7.8*
COc1ccc(C2C3=C(CCCC3=O)N(CC(=O)O)C3=C2C(=O)CCC3)cc1Br | . | . | 20 | -496 | 30* | i | 28* | 43*
CCC[C@H]1[C@@H](N(C)Cc2cccs2)CC[C@@]23CCCN2C(=O)CCC[C@@H]13 | . | . | . | 3 | . | 3 | . | .
Cn1c(N)nc2nc(CCc3ccccc3)c(=O)[nH]c2c1=O | 0 | -8 | -29 | -337 | 13* | i | 34* | 30*
CC1CC(C)CN(C(=O)c2cc3c(=O)n4ccccc4nc3s2)C1 (stereo unspecified) | 4 | -11 | -16 | -354 | 14* | i | 14* | 12* | EDANS interf=>70
COC(=O)c1cc(Cl)ccc1NCC(N)c1ccccc1 (stereo unspecified) | . | . | 24 | i | 18* | i | -41 | -40
CCOC(=O)C1CCN(C(c2cc3c(C)ccc(C)c3[nH]c2=O)c2nnnn2C2CCCCC2)CC1 (stereo unspecified) | 5 | -17 | -19 | -22 | 27* | -63 | 1 | 0
COc1ccc(C2=Cc3ccc(OC(C)=O)cc3OC2)cc1 | . | . | -97 | -24 | 24* | -77 | 14* | 11*
